According to ChEMBL document CHEMBL1629556 (2008):
≈ marks a conversion by molar mass, not a printed value. Calls of active or inactive are those of the source. No cut-off for these calls is given here.

Key:
[1] = test system: Staphylococcus aureus; test: Antibacterial activity against Staphylococcus aureus isolate 6083 infected in Wistar rat thigh infection model assessed as bacterial load per gram of thigh at 200 mg/kg, sc administered 2 hrs postinfection and every 6 hrs thereafter for 1 day measured after 24 hrs (reference value: 8.6%); type: functional; conditions: route subcutaneous
[2] = test system: Staphylococcus aureus; test: Antibacterial activity against Staphylococcus aureus isolate 6083 by agar dilution method; type: functional
[3] = test system: Staphylococcus aureus; test: Effect on growth of Staphylococcus aureus isolate 4666 assessed as highest compound concentration at which cell growth occurred measured after 48 hrs; type: functional
How it was run: (§1)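 Overnight cultures were set to 4 McFarland in cation-adjusted MH broth and spread at about 10^8, 10^7 and 10^6 CFU, or 10^4 if growth was confluent. Colonies were counted after 48 h at 35°C. Three runs, median CFU.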

[4] = test system: Staphylococcus aureus; test: Antibacterial activity against Staphylococcus aureus isolate 2712 assessed as reduction in bacterial count at 20 ug/ml after 24 hrs by time-kill assay; type: functional, organism-based
How it was run: (§2)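 Overnight Mueller-Hinton broth cultures were diluted in cation-adjusted MH broth. About 10^6 to 10^7 CFU went into MH broth with 20 μg/ml dicloxacillin at 35°C. Viable counts were made by spreading 0.1 ml at 0, 1, 3, 6, 9, 14, 24, 30, 42 and 48 h. Three runs, with the median CFU plotted semilogarithmically.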

[5] = test system: Staphylococcus aureus; test: Effect on growth of Staphylococcus aureus isolate 1306 assessed as highest compound concentration at which cell growth occurred measured after 48 hrs; type: functional; how it was run: as §1
[6] = test system: Staphylococcus aureus; test: Effect on growth of Staphylococcus aureus isolate 1552 assessed as highest compound concentration at which cell growth occurred measured after 48 hrs; type: functional; how it was run: as §1
[7] = test system: Staphylococcus aureus; test: Antibacterial activity against Staphylococcus aureus isolate 4666 infected in Wistar rat thigh infection model assessed as bacterial load per gram of thigh at 200 mg/kg, sc administered 2 hrs postinfection and every 6 hrs thereafter for 1 day measured after 24 hrs (reference value: 8.6%); type: functional; conditions: route subcutaneous
[8] = test system: Staphylococcus aureus; test: Antibacterial activity against Staphylococcus aureus isolate 1306 assessed as reduction in bacterial count at 20 ug/ml after 24 hrs by time-kill assay; type: functional, organism-based; how it was run: as §2
[9] = test system: Staphylococcus aureus; test: Effect on growth of Staphylococcus aureus isolate 1326 assessed as highest compound concentration at which cell growth occurred measured after 48 hrs; type: functional; how it was run: as §1
[10] = test system: Staphylococcus aureus; test: Antibacterial activity against Staphylococcus aureus isolate 1306 by agar dilution method; type: functional
[11] = test system: Staphylococcus aureus; test: Antibacterial activity against Staphylococcus aureus isolate 1552 infected in Wistar rat thigh infection model assessed as bacterial load per gram of thigh at 200 mg/kg, sc administered 2 hrs postinfection and every 6 hrs thereafter for 1 day measured after 24 hrs (reference value: 8.6%); type: functional; conditions: route subcutaneous
[12] = test system: Staphylococcus aureus; test: Effect on growth of against Staphylococcus aureus isolate 4666 assessed as highest compound concentration at which cell growth occurred measured after 48 hrs in presence of 2% NaCl; type: functional
How it was run: (§3)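 Inocula of about 10^8 to 10^6 CFU came from a 4 McFarland suspension. Colonies were counted after 48 h at 35°C. Three runs, median CFU.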

[13] = test system: Staphylococcus aureus; test: Antibacterial activity against Staphylococcus aureus isolate 1552 assessed as reduction in bacterial count at 20 ug/ml after 24 hrs by time-kill assay; type: functional, organism-based; how it was run: as §2
[14] = test system: Staphylococcus aureus; test: Antibacterial activity against Staphylococcus aureus isolate 29213 infected in Wistar rat thigh infection model assessed as bacterial load per gram of thigh at 200 mg/kg, sc administered 2 hrs postinfection and every 6 hrs thereafter for 1 day measured after 24 hrs (reference value: 8.6%); type: functional; conditions: route subcutaneous
[15] = test system: Staphylococcus aureus; test: Antibacterial activity against Staphylococcus aureus isolate 2712 by agar dilution method; type: functional
[16] = test system: Staphylococcus aureus; test: Antibacterial activity against Staphylococcus aureus isolate 1326 infected in Wistar rat thigh infection model assessed as bacterial load per gram of thigh at 200 mg/kg, sc administered 2 hrs postinfection and every 6 hrs thereafter for 1 day measured after 24 hrs (reference value: 8.6%); type: functional; conditions: route subcutaneous
[17] = test system: Staphylococcus aureus; test: Antibacterial activity against Staphylococcus aureus isolate 1552 by agar dilution method; type: functional
[18] = test system: Staphylococcus aureus; test: Antibacterial activity against mecA-negative Staphylococcus aureus isolate 29213 assessed as reduction in bacterial count at 20 ug/ml after 24 hrs by time-kill assay; type: functional, organism-based; how it was run: as §2
[19] = test system: Staphylococcus aureus; test: Antibacterial activity against Staphylococcus aureus isolate 1326 by agar dilution method; type: functional
How it was run: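 mecA-positive clinical isolate collected October–November 2006, species confirmed on Vitek 2. MIC determined by agar dilution following CLSI guidelines, with 2-μg/ml concentration steps from 2 to 16 μg/ml.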

[20] = test system: Staphylococcus aureus; test: Effect on growth of mecA-negative Staphylococcus aureus isolate 29213 by assessed as highest compound concentration at which cell growth occurred measured after 48 hrs; type: functional; how it was run: as §1
[21] = test system: Staphylococcus aureus; test: Antibacterial activity against Staphylococcus aureus isolate 1326 assessed as reduction in bacterial count at 20 ug/ml after 24 hrs by time-kill assay; type: functional, organism-based; how it was run: as §2
[22] = test system: Staphylococcus aureus; test: Antibacterial activity against Staphylococcus aureus isolate 6083 assessed as reduction in bacterial count at 20 ug/ml after 24 hrs by time-kill assay; type: functional, organism-based; how it was run: as §2
[23] = test system: Staphylococcus aureus; test: Antibacterial activity against Staphylococcus aureus isolate 4666 assessed as reduction in bacterial count at 20 ug/ml after 24 hrs by time-kill assay; type: functional, organism-based; how it was run: as §2
[24] = test system: Staphylococcus aureus; test: Antibacterial activity against Staphylococcus aureus isolate 1306 infected in Wistar rat thigh infection model assessed as bacterial load per gram of thigh at 200 mg/kg, sc administered 2 hrs postinfection and every 6 hrs thereafter for 1 day measured after 24 hrs (reference value: 8.6%); type: functional; conditions: route subcutaneous
[25] = test system: Staphylococcus aureus; test: Antibacterial activity against mecA-negative Staphylococcus aureus isolate 29213 by agar dilution method; type: functional
[26] = test system: Staphylococcus aureus; test: Effect on growth of Staphylococcus aureus isolate 1326 assessed as highest compound concentration at which cell growth occurred measured after 48 hrs in presence of 2% NaCl; type: functional; how it was run: as §3
[27] = test system: Staphylococcus aureus; test: Antibacterial activity against Staphylococcus aureus isolate 4666 by agar dilution method; type: functional
[28] = test system: Staphylococcus aureus; test: Antibacterial activity against Staphylococcus aureus isolate 2712 infected in Wistar rat thigh infection model assessed as bacterial load per gram of thigh at 200 mg/kg, sc administered 2 hrs postinfection and every 6 hrs thereafter for 1 day measured after 24 hrs (reference value: 8.6%); type: functional; conditions: route subcutaneous

## Cc1onc(-c2ccccc2)c1C(=O)N[C@@H]1C(=O)N2[C@@H]1SC(C)(C)[C@@H]2C(=O)O [OXACILLIN]
[1]
  Activity: 6.2%
[2]
  MIC: 6 µg/mL (≈ 14.9 µM)
[3]
  Activity: 1 µg/mL
[4]
  inhibition: inactive
[5]
  Activity: 32 µg/mL
[6]
  Activity: 64 µg/mL
[7]
  Activity: 10.4%
[8]
  inhibition: Active
[9]
  Activity: 0.5 µg/mL
[10]
  MIC: 0.5 µg/mL (≈ 1.25 µM)
[11]
  Activity: 9.1%
[12]
  Activity: 2 µg/mL
[13]
  inhibition: Active
[14]
  Activity: 12.4%
[15]
  MIC: 256 µg/mL (≈ 638 µM)
[16]
  Activity: 4.3%
[17]
  MIC: 1 µg/mL (≈ 2.49 µM)
[18]
  inhibition: Active
[19]
  MIC: 0.25 µg/mL (≈ 0.623 µM)
[20]
  Activity: 0.5 µg/mL
[21]
  inhibition: Active
[22]
  inhibition: Active
[23]
  inhibition: Active
[24]
  Activity: 9.7%
[25]
  MIC: 0.125 µg/mL (≈ 0.311 µM)
[26]
  Activity: 1 µg/mL
[27]
  MIC: 1 µg/mL (≈ 2.49 µM)
[28]
  Activity: 8.8%
